# Source: ChEMBL document CHEMBL3612047, “Synthesis, antiproliferative activity and possible mechanism of action of novel 2-acetamidobenzamides bearing the 2-phenoxy functionality” (Bioorg Med Chem, 2015)
# Calls of active or inactive are those of the source. The rule behind the calls is not given here.
# Legend:
# [1] = tested on: K562; assay: Growth inhibition of human K562 cells at 10 uM incubated for 24 hrs by trypan blue dye exclusion assay; assay type: functional; settings: K562, 24 h, read-out: GI
# How it was run: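 K562 cells in medium with 5% FBS at 37 °C, 5% CO₂. About 2 × 10⁵ cells/mL cultured 24 h, then compound added at 10 μM. After 24 h exposure, cells counted by hemocytometer and viability scored by trypan blue exclusion, reported as percent growth inhibition.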
# [2] = tested on: K562; assay: Selectivity index, ratio of IC50 for human HuDe cells to IC50 human K562 cells
# How it was run: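 Index taken as the ratio of HuDe to K562 IC₅₀. For K562: about 2 × 10⁵ cells/mL, compounds added at graded concentrations, viable count by trypan blue exclusion with a hemocytometer after 24 h. For HuDe primary epidermal cells: 2 × 10⁴ cells/mL, drugs or 0.1% DMSO added 24 h after seeding, MTT read at 570 nm (690 nm blank) after 72 h.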
# [3] = Growth inhibition of human NCI60 cells assessed as cell growth level at 10 uM by NCI standard protocol based method; assay type: functional; design: scale not given: the % may be the effect or the level left
# How it was run: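 NCI 60-cell-line screen (leukemia, lung, colon, melanoma, renal, ovarian, brain, breast, prostate) run to the NCI standard protocol. Single high dose of 10⁻⁵ M, read as growth percent. Mean graph midpoint is the arithmetic mean over all lines tested.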
# [4] = tested on: CCRF-CEM; assay: Growth inhibition of human CCRF-CEM cells by NCI standard protocol based method; assay type: functional
# How it was run: (§1)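 NCI full 60-cell-line panel, 5-dose assay to the NCI standard protocol. GI₅₀ is the molar concentration inhibiting 50% net cell growth. Mean graph midpoint is averaged over all lines; where the effect is not reached, the highest tested concentration is used.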
# [5] = tested on: K562; assay: Growth inhibition of human K562 cells by NCI standard protocol based method; assay type: functional; how it was run: as §1
# [6] = Growth inhibition of human RPMI8226 cells by NCI standard protocol based method; assay type: functional; settings: RPMI-8226; how it was run: as §1
# [7] = tested on: SR; assay: Growth inhibition of human SR cells by NCI standard protocol based method; assay type: functional
# How it was run: (§2)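 NCI 60-cell-line screen, standard NCI protocol. Single high dose of 10⁻⁵ M first, then a 5-dose assay across the full panel. Reported as GI₅₀, TGI and LC₅₀, the molar concentrations giving 50% net growth inhibition, total growth inhibition and 50% net cell death. Where an effect was not reached, the highest tested concentration was used.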
# [8] = tested on: A549; assay: Growth inhibition of human A549/ATCC cells by NCI standard protocol based method; assay type: functional; how it was run: as §1
# [9] = tested on: HOP-62; assay: Growth inhibition of human HOP62 cells by NCI standard protocol based method; assay type: functional; how it was run: as §1
# [10] = Growth inhibition of human HOP92 cells by NCI standard protocol based method; assay type: functional; settings: HOP-92; how it was run: as §1
# [11] = tested on: NCI-H226; assay: Growth inhibition of human NCI-H226 cells by NCI standard protocol based method; assay type: functional; how it was run: as §1
# [12] = tested on: NCI-H322M; assay: Growth inhibition of human NCI-H322M cells by NCI standard protocol based method; assay type: functional; how it was run: as §1
# [13] = Growth inhibition of human HCC2998 cells by NCI standard protocol based method; assay type: functional; settings: HCC 2998; how it was run: as §1
# [14] = tested on: HCT-15; assay: Growth inhibition of human HCT15 cells by NCI standard protocol based method; assay type: functional; how it was run: as §1
# [15] = tested on: HT-29; assay: Growth inhibition of human HT-29 cells by NCI standard protocol based method; assay type: functional; how it was run: as §1
# [16] = tested on: KM12; assay: Growth inhibition of human KM12 cells by NCI standard protocol based method; assay type: functional; how it was run: as §1
# [17] = tested on: SW-620; assay: Growth inhibition of human SW620 cells by NCI standard protocol based method; assay type: functional; how it was run: as §2
# [18] = tested on: SF-268; assay: Growth inhibition of human SF268 cells by NCI standard protocol based method; assay type: functional; how it was run: as §1
# [19] = Growth inhibition of human SF295 cells by NCI standard protocol based method; assay type: functional; settings: SF-295; how it was run: as §1
# [20] = Growth inhibition of human SF539 cells by NCI standard protocol based method; assay type: functional; settings: SF-539; how it was run: as §1
# [21] = tested on: SNB-75; assay: Growth inhibition of human SNB75 cells by NCI standard protocol based method; assay type: functional; how it was run: as §2
# [22] = Growth inhibition of human LOXIMVI cells by NCI standard protocol based method; assay type: functional; settings: LOX IMVI; how it was run: as §1
# [23] = tested on: M14; assay: Growth inhibition of human M14 cells by NCI standard protocol based method; assay type: functional; how it was run: as §1
# [24] = tested on: MDA-MB-435; assay: Growth inhibition of human MDA-MB-435 cells by NCI standard protocol based method; assay type: functional; how it was run: as §1
# [25] = tested on: SK-MEL-2; assay: Growth inhibition of human SK-MEL-2 cells by NCI standard protocol based method; assay type: functional; how it was run: as §1
# [26] = tested on: SK-MEL-28; assay: Growth inhibition of human SK-MEL-28 cells by NCI standard protocol based method; assay type: functional; how it was run: as §1
# [27] = tested on: SK-MEL-5; assay: Growth inhibition of human SK-MEL-5 cells by NCI standard protocol based method; assay type: functional; how it was run: as §1
# [28] = tested on: UACC-257; assay: Growth inhibition of human UACC257 cells by NCI standard protocol based method; assay type: functional; how it was run: as §2
# [29] = tested on: UACC-62; assay: Growth inhibition of human UACC62 cells by NCI standard protocol based method; assay type: functional; how it was run: as §2
# [30] = tested on: IGROV-1; assay: Growth inhibition of human IGROV1 cells by NCI standard protocol based method; assay type: functional; how it was run: as §1
# [31] = tested on: OVCAR-3; assay: Growth inhibition of human OVCAR3 cells by NCI standard protocol based method; assay type: functional; how it was run: as §1
# [32] = tested on: NCI/ADR-RES; assay: Growth inhibition of human NCI/ADR-RES cells by NCI standard protocol based method; assay type: functional; how it was run: as §1
# [33] = tested on: 786-0; assay: Growth inhibition of human 786-0 cells by NCI standard protocol based method; assay type: functional; how it was run: as §1
# [34] = tested on: A498; assay: Growth inhibition of human A498 cells by NCI standard protocol based method; assay type: functional; how it was run: as §1
# [35] = tested on: ACHN; assay: Growth inhibition of human ACHN cells by NCI standard protocol based method; assay type: functional; how it was run: as §1
# [36] = tested on: CAKI-1; assay: Growth inhibition of human CAKI-1 cells by NCI standard protocol based method; assay type: functional; how it was run: as §1
# [37] = tested on: SN12C; assay: Growth inhibition of human SN12C cells by NCI standard protocol based method; assay type: functional; how it was run: as §2
# [38] = tested on: TK-10; assay: Growth inhibition of human TK10 cells by NCI standard protocol based method; assay type: functional; how it was run: as §2
# [39] = tested on: UO-31; assay: Growth inhibition of human UO31 cells by NCI standard protocol based method; assay type: functional; how it was run: as §2
# [40] = tested on: DU-145; assay: Growth inhibition of human DU145 cells by NCI standard protocol based method; assay type: functional; how it was run: as §1
# [41] = tested on: MCF7; assay: Growth inhibition of human MCF7 cells by NCI standard protocol based method; assay type: functional; how it was run: as §1
# [42] = tested on: MDA-MB-231; assay: Growth inhibition of human MDA-MB-231 cells by NCI standard protocol based method; assay type: functional; how it was run: as §1
# [43] = Growth inhibition of human Hs578T cells by NCI standard protocol based method; assay type: functional; settings: Hs-578T; how it was run: as §1
# [44] = tested on: MDA-MB-468; assay: Growth inhibition of human MDA-MB-468 cells by NCI standard protocol based method; assay type: functional; how it was run: as §1
# [45] = molecular target: T1, Tubulin (Homo sapiens) (UniProt P68371+Q9H4B7+P0DPH7+P68366+Q13509+Q71U36+P04350+Q3ZCM7+P07437+P68363+Q9BQE3+Q6PEY2+Q13885+Q9BVA1+Q9BUF5); assay: Inhibition of tubulin (unknown origin) assembly; assay type: protein-complex assay
# [46] = molecular target: T1, Tubulin (Homo sapiens); assay: Inhibition of colchicine binding to tubulin (unknown origin); assay type: protein-complex assay
smiles,measurement,setting,value
COc1ccc(NC(=O)COc2ccccc2)c(C(N)=O)c1,inhibition of growth at 10 µM,[1],85.3%
same,Ratio IC50,[2],856.28
same,Activity,[3],25.81%
same,GI50,[4],487 nM
same,GI50,[5],245 nM
same,GI50,[6],1170 nM
same,GI50,[7],392 nM
same,GI50,[8],908 nM
same,GI50,[9],1010 nM
same,GI50,[10],414 nM
same,GI50,[11],21500 nM
same,GI50,[12],2100 nM
same,GI50,[13],2340 nM
same,GI50,[14],432 nM
same,GI50,[15],388 nM
same,GI50,[16],388 nM
same,GI50,[17],448 nM
same,GI50,[18],2420 nM
same,GI50,[19],650 nM
same,GI50,[20],441 nM
same,GI50,[21],245 nM
same,GI50,[22],869 nM
same,GI50,[23],514 nM
same,GI50,[24],121 nM
same,GI50,[25],611 nM
same,GI50,[26],502 nM
same,GI50,[27],1680 nM
same,GI50,[28],> 100000 nM
same,GI50,[29],1050 nM
same,GI50,[30],4750 nM
same,GI50,[31],375 nM
same,GI50,[32],418 nM
same,GI50,[33],2100 nM
same,GI50,[34],304 nM
same,GI50,[35],2250 nM
same,GI50,[36],721 nM
same,GI50,[37],3090 nM
same,GI50,[38],23800 nM
same,GI50,[39],8720 nM
same,GI50,[40],1870 nM
same,GI50,[41],497 nM
same,GI50,[42],2030 nM
same,GI50,[43],592 nM
same,GI50,[44],345 nM
same,inhibition,[45],inactive
same,inhibition,[46],inactive
NC(=O)c1cc(I)ccc1NC(=O)COc1ccccc1,inhibition of growth at 10 µM,[1],73%
same,Ratio IC50,[2],1987.5
same,Activity,[3],24.31%
same,GI50,[4],382 nM
same,GI50,[5],161 nM
same,GI50,[6],553 nM
same,GI50,[7],221 nM
same,GI50,[8],732 nM
same,GI50,[9],824 nM
same,GI50,[10],1500 nM
same,GI50,[11],4940 nM
same,GI50,[12],705 nM
same,GI50,[13],2950 nM
same,GI50,[14],253 nM
same,GI50,[15],349 nM
same,GI50,[16],308 nM
same,GI50,[17],454 nM
same,GI50,[18],934 nM
same,GI50,[19],223 nM
same,GI50,[20],249 nM
same,GI50,[21],215 nM
same,GI50,[22],822 nM
same,GI50,[23],389 nM
same,GI50,[24],101 nM
same,GI50,[25],463 nM
same,GI50,[26],1790 nM
same,GI50,[27],533 nM
same,GI50,[28],41700 nM
same,GI50,[29],701 nM
same,GI50,[30],1370 nM
same,GI50,[31],321 nM
same,GI50,[32],344 nM
same,GI50,[33],1070 nM
same,GI50,[34],1020 nM
same,GI50,[35],1320 nM
same,GI50,[36],519 nM
same,GI50,[37],945 nM
same,GI50,[38],8110 nM
same,GI50,[39],2870 nM
same,GI50,[40],444 nM
same,GI50,[41],230 nM
same,GI50,[42],1280 nM
same,GI50,[43],630 nM
same,GI50,[44],351 nM
same,inhibition,[45],inactive
same,inhibition,[46],inactive
